According to ChEMBL document CHEMBL1128731, “Furanfurin and thiophenfurin: two novel tiazofurin analogues. Synthesis, structure, antitumor activity, and interactions with inosine monophosphate dehydrogenase” (J Med Chem, 1995):

How the values were obtained:
L1210 = test: Inhibitory concentration against L1210 murine lymphocytic leukemia cell lines; inactive until a maximum tested concentration of 200 uM; assay type: functional, cell-based, Mus musculus
In short: (§1)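 Cells in log phase plated with a range of drug concentrations (B16 5×10^3 cells/well; P388, L1210, LLC 10^4 cells/well; HL-60, K562, LoVo 2.5×10^5 cells/well). Growth read by modified MTT after 72 h drug contact at 37 °C. IC50 taken as the concentration reducing optical absorption by 50%, from Chou regression analysis. Maximum concentration tested 200 μM.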

P388 = test: Inhibitory concentration against P388 murine lymphocytic leukemia cell lines; Inactive until a maximum tested concentration of 200 uM; assay type: functional, cell-based, Mus musculus; in short: as §1
[1] = test system: Lewis lung carcinoma cell line; test: Inhibitory concentration against LLC Lewis lung carcinoma cell lines; Inactive until a maximum tested concentration of 200 uM; assay type: functional, cell-based, Mus musculus; in short: as §1
B16 = test: Inhibitory concentration against B16 melanoma cell lines; Inactive until a maximum tested concentration of 200 uM; assay type: functional, cell-based, Mus musculus; in short: as §1
K562 [2] = test: Formation of NAD analogue by compound at 100 uM concentration against human myelogenous leukemia K562; assay type: functional
In short: (§2)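 K562 cells (1×10^7/10 mL) were labeled with 185 nM [2,8-3H]adenosine for 1 h at 37 °C, then given saline or analogue for 2 h. Cells were pelleted, washed with PBS and extracted in cold 10% trichloroacetic acid. Extracts were neutralized with 0.5 M tri-n-octylamine in freon and run on SAX HPLC with ammonium phosphate buffer. Results are pmol NAD analogue per 10^9 cells.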

K562 [3] = test: Formation of NAD analogue by compound at 50 uM concentration against human myelogenous leukemia K562; assay type: functional; in short: as §2
HL-60 = test: Inhibitory concentration against HL-60 human promyelocytic leukemia cell lines; inactive until a maximum tested concentration of 200 uM; assay type: functional, cell-based; in short: as §1
LoVo = test: Inhibitory concentration against LoVo human colon adenocarcinoma cell lines; Inactive until a maximum tested concentration of 200 uM; assay type: functional, cell-based; in short: as §1
K562 [4] = test: Inhibitory concentration determined against K562 human myelogenous leukemia cell lines; inactive until a maximum tested concentration of 200 uM; assay type: functional, cell-based; in short: as §1

IC50 (L1210): Not Active | IC50 (P388): Not Active | IC50 [1]: Not Active | IC50 (B16): Not Active | IC50 (HL-60): Not Active | IC50 (LoVo): Not Active | IC50 (K562 [4]): Not Active
Structure (SMILES): NC(=O)c1coc([C@@H]2O[C@H](CO)[C@@H](O)[C@H]2O)c1
Formation (K562 [2]): 124 pmol/10^9 cells | Formation (K562 [3]): 49.4 pmol/10^9 cells
